Measured values published in ChEMBL document CHEMBL1275282, “Synthesis, characterization, oxidative degradation, antibacterial activity and acetylcholinesterase/butyrylcholinesterase inhibitory effects of some new phosphorus(V) hydrazides” (Eur J Med Chem, 2010).

Columns and labels:
Bacillus cereus [1] = experiment: Antibacterial activity against Bacillus cereus at 10 mg/ml after 20-24 hrs by filter paper disc method; assay type: functional; conditions: read-out: DIZ
How it was run: (§1)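 Filter paper disc diffusion on nutrient agar, with nutrient-agar cultures as inocula. 6.5 mm paper discs were saturated with test solutions at 5 or 10 mg ml-1, with chloramphenicol at the same levels as reference. Plates were incubated at 37 ± 1 °C for 20–24 h. The growth-inhibition zone diameter was measured, and three diameters were averaged per sample.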

Bacillus subtilis [2] = experiment: Antibacterial activity against Bacillus subtilis at 5 mg/ml after 20-24 hrs by filter paper disc method; assay type: functional; conditions: read-out: DIZ; how it was run: as §1
Bacillus subtilis [3] = experiment: Antibacterial activity against Bacillus subtilis at 10 mg/ml after 20-24 hrs by filter paper disc method; assay type: functional; conditions: read-out: DIZ; how it was run: as §1
Escherichia coli [4] = experiment: Antibacterial activity against Escherichia coli at 10 mg/ml after 20-24 hrs by filter paper disc method; assay type: functional; conditions: read-out: DIZ; how it was run: as §1
Escherichia coli [5] = experiment: Antibacterial activity against Escherichia coli at 5 mg/ml after 20-24 hrs by filter paper disc method.; assay type: functional; conditions: read-out: DIZ; how it was run: as §1
Acetylcholinesterase = Acetylcholinesterase (Homo sapiens, UniProt P22303); experiment: Inhibition of human AChE by Ellman method
[6] = Lipophilicity, log P of the compound; assay type: physicochemical; conditions: octanol/water
Staphylococcus aureus [7] = experiment: Antibacterial activity against Staphylococcus aureus at 10 mg/ml after 20-24 hrs by filter paper disc method; assay type: functional; conditions: read-out: DIZ; how it was run: as §1
Cholinesterase = Cholinesterase (Homo sapiens, UniProt P06276); experiment: Inhibition of human BChE by Ellman method
How it was run: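 BChE activity was run as in the Ellman AChE format: thiocholine released from butyrylthiocholine was read with DTNB. Lyophilised enzyme was diluted in 100 mM phosphate buffer, pH 8. IC50 was taken from a plot of VI/V0 against log[I].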

Staphylococcus aureus [8] = experiment: Antibacterial activity against Staphylococcus aureus at 5 mg/ml after 20-24 hrs by filter paper disc method; assay type: functional; conditions: read-out: DIZ; how it was run: as §1
Klebsiella pneumoniae [9] = experiment: Antibacterial activity against Klebsiella pneumoniae at 10 mg/ml after 20-24 hrs by filter paper disc method; assay type: functional; conditions: read-out: DIZ; how it was run: as §1
Klebsiella pneumoniae [10] = experiment: Antibacterial activity against Klebsiella pneumoniae at 5 mg/ml after 20-24 hrs by filter paper disc method; assay type: functional; conditions: read-out: DIZ; how it was run: as §1
Bacillus cereus [11] = experiment: Antibacterial activity against Bacillus cereus at 5 mg/ml after 20-24 hrs by filter paper disc method; assay type: functional; conditions: read-out: DIZ; how it was run: as §1
Pseudomonas aeruginosa [12] = experiment: Antibacterial activity against Pseudomonas aeruginosa at 10 mg/ml after 20-24 hrs by filter paper disc method.; assay type: functional; conditions: read-out: DIZ; how it was run: as §1
Pseudomonas aeruginosa [13] = experiment: Antibacterial activity against Pseudomonas aeruginosa at 5 mg/ml after 20-24 hrs by filter paper disc method.; assay type: functional; conditions: read-out: DIZ; how it was run: as §1

Chain of Cholinesterase (P06276 whole entry): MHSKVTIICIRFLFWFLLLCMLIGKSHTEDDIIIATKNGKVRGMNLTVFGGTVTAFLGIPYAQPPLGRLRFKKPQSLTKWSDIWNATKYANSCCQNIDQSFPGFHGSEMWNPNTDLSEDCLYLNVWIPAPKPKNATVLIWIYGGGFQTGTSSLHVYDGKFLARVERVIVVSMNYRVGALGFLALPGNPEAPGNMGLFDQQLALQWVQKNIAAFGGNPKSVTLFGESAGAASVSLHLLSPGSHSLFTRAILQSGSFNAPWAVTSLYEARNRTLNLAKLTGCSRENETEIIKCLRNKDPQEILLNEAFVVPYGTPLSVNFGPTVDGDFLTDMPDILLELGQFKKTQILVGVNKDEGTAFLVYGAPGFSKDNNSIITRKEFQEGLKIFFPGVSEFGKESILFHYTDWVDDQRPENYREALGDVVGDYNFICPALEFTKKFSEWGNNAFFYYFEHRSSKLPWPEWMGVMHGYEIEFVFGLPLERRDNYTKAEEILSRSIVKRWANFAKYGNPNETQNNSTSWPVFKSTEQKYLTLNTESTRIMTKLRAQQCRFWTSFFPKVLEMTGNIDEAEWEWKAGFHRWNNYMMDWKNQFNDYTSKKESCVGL
Chain of Acetylcholinesterase (P22303 whole entry): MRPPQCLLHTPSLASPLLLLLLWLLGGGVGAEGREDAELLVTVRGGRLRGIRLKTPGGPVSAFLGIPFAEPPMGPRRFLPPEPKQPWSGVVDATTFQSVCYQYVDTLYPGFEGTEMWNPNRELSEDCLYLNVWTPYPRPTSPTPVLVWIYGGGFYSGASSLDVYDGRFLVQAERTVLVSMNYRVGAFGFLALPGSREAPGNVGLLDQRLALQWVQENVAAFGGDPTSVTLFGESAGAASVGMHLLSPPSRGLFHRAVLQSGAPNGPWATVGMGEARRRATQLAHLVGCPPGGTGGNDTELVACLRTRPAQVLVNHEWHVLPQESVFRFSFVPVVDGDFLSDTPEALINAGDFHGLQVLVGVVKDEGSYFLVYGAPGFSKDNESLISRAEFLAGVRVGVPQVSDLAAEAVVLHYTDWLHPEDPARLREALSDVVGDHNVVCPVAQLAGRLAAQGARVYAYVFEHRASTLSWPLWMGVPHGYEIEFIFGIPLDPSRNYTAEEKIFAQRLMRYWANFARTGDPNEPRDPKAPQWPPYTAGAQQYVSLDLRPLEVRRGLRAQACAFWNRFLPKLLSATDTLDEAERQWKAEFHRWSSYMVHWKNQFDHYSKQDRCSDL

| Compound | zone of inhibition at 10000 µg/mL (Bacillus cereus [1]) [mm] | zone of inhibition at 5000 µg/mL (Bacillus subtilis [2]) [mm] | zone of inhibition at 10000 µg/mL (Bacillus subtilis [3]) [mm] | zone of inhibition at 10000 µg/mL (Escherichia coli [4]) [mm] | zone of inhibition at 5000 µg/mL (Escherichia coli [5]) [mm] | IC50 (Acetylcholinesterase) [µM] | logP [6] | zone of inhibition at 10000 µg/mL (Staphylococcus aureus [7]) [mm] | IC50 (Cholinesterase) [µM] | zone of inhibition at 5000 µg/mL (Staphylococcus aureus [8]) [mm] | zone of inhibition at 10000 µg/mL (Klebsiella pneumoniae [9]) [mm] | zone of inhibition at 5000 µg/mL (Klebsiella pneumoniae [10]) [mm] | zone of inhibition at 5000 µg/mL (Bacillus cereus [11]) [mm] | zone of inhibition at 10000 µg/mL (Pseudomonas aeruginosa [12]) [mm] | zone of inhibition at 5000 µg/mL (Pseudomonas aeruginosa [13]) [mm] |
| --- | --- | --- | --- | --- | --- | --- | --- | --- | --- | --- | --- | --- | --- | --- | --- |
| COc1ccc(C(=O)NP(=O)(NN2CCOCC2)NN2CCOCC2)cc1 | 7 | 7 | 13 | 7 | – | – | – | – | – | – | – | – | – | – | – |
| O=C(NP(=O)(NN1CCOCC1)NN1CCOCC1)c1ccc(Cl)cc1 | 8 | 5 | 12 | 13 | 6 | – | – | – | – | – | – | – | – | – | – |
| O=C(NP(=O)(NN1CCOCC1)NN1CCOCC1)c1ccccc1 | – | 7 | 13 | 11 | 6 | 18600 | -0.78 | 8 | 2140 | – | – | – | – | – | – |
| Cc1ccc(OP(=O)(NN2CCOCC2)NN2CCOCC2)cc1 | – | 8 | 18 | 11 | 6 | – | – | 13 | – | 10 | 14 | 7 | – | – | – |
| O=P(NN1CCCCC1)(NN1CCCCC1)Oc1ccccc1 | 14 | 6 | 13 | 15 | 7 | – | – | 17 | – | 11 | 15 | 5 | 5 | – | – |
| O=C(NP(=O)(NN1CCCCC1)NN1CCCCC1)c1ccccc1 | – | 9 | 19 | – | – | 1950 | 1.35 | 7 | 430 | – | – | – | – | – | – |
| O=P(NN1CCOCC1)(NN1CCOCC1)c1ccccc1 | – | – | – | – | – | – | -1.12 | – | 2450 | – | – | – | – | – | – |
| O=C(N[C@H](CO)[C@H](O)c1ccc([N+](=O)[O-])cc1)C(Cl)Cl [CHLORAMPHENICOL] | 15 | 14 | 17 | 17 | 13 | – | – | 22 | – | 17 | 15 | 11 | 12 | 7 | – |
| O=P(O)(NN1CCCCC1)Oc1ccccc1 | – | 7 | 15 | 11 | 7 | 5490 | 1.29 | 8 | 1580 | – | – | – | – | 10 | 5 |
| O=P(NN1CCOCC1)(NN1CCOCC1)Oc1ccccc1 | – | – | – | – | – | 9550 | -0.54 | – | 1620 | – | – | – | – | – | – |
| O=P(NN1CCOCC1)(NN1CCOCC1)Oc1ccccc1Cl | 10 | – | – | 10 | 7 | – | – | – | – | – | – | – | 7 | – | – |
